Results on 24 compounds are retold here after PubChem BioAssay.

Assay [1] can be described thus: S. cerevisiae growth inhibition in permissive medium (OD615), pilot counter-assay for S. cerevisiae lifespan shortening project, permissive growth control (AID 705;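 active = growth inhibition above 25% in both replicates, a cutoff set 3 SD above the mean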). Conditions: OD615, 24 h, at 10 µM, hits give high values. In a few lines: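 assay system = Saccharomyces cerevisiae strain carrying genetically modified DeaD replicative-lifespan system | technique = absorbance (optical density) at 615 nm | buffer or medium = permissive raffinose/galactose medium | timing = cells pre-grown 4 h, then 24 h compound exposure, 30 °C humidified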

Assay [2] can be described thus: S. cerevisiae growth inhibition in restrictive medium, OD615, pilot screen, restrictive growth control, yeast lifespan reduction project (AID 706;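 active = growth inhibition above a set limit, 3 SD over mean compound inhibition, in both replicates, cut at about 43% in these data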;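 also: modified DeaD lifespan yeast strain shifted to restrictive glucose medium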). Conditions: OD615, 48 h, at 10 µM, hits give high values. In a few lines: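 System: modified S. cerevisiae. Buffer or medium: CSMM-D glucose medium. Incubation: 4 h pre-growth plus 48 h compound exposure, 30 °C. Detection: absorbance (optical density) measured at 615 nm.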

The nature of assay [3]: doxorubicin toxicity protection in MRP-1 cells – H69AR cells, CellTiter-Glo, duplicate, MRP-1 activator project, pilot screen (AID 807;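 active = viability increase at or above a cutoff of the median across tested compounds plus 3 SD, cut at about 8.5% in these data, passing the limit was not always enough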;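 also: compound pretreatment 18-22 h then 72 h combined with doxorubicin; 0% = doxorubicin alone and 100% = vehicle without doxorubicin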). Conditions: H69AR viability with doxorubicin, CellTiter-Glo luminescence; at 10 µM; hits give high values.
Assay [4] in a line: viability of HCT116 without oncogenic beta-catenin – human colon tumor cells, pilot screen (AID 823;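 active = cell viability at or below a set limit in both duplicate runs, the limit being the all-compound median minus 4 SD, cut at about 23% in these data, passing the limit was not always enough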;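 also: 0% = wells killed by 20 µM Hyamine and 100% = untreated DMSO cell wells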). Conditions: HCT116 beta-catenin knockout viability, CellTiter-Glo, 60 h; at 10 µM; hits give low values.
Assay [5] is described as follows: viability of PTEN-null HCT116 cells – cell-based, HCT116 clonal line, CellTiter-Glo, pilot screen (AID 824;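 active = viability at or below 27.92% in each of two runs, the all-compound median minus 4 SD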;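 also: 0% = 20 µM Hyamine control and 100% = vehicle cell control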). Particulars: HCT116 PTEN-deleted viability, 60 h, at 10 µM, hits give low values.
A short description of assay [6]: RAM pathway blockade in budding yeast – dse1pr::URA3 reporter, 5-FOA selection, pilot screen (AID 869;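 active = inhibition over a set limit, the all-compound mean plus 3 SD, in both replicate runs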;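 also: 0% = DMSO wells with no growth and 100% = 10 µM 1-NA-PP1 with full growth; RAM network block rescues cells from 5-FOA so hits raise OD615 growth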). Particulars: S. cerevisiae dse1pr::URA3 5-FOA growth, OD615, 2 d; at 10 µM; hits give high values; strain carries analog-sensitive mutant Cbk1 kinase.
A short description of assay [7]: RAM signaling pathway blockade in yeast – S. cerevisiae, Pdr1DBD-CYC8 efflux-inhibited sensitized strain, primary screen (AID 1298).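 Also: 0% = DMSO untreated cells without growth and 100% = 10 µM 1-NA-PP1 full growth; higher means more yeast growth rescued from 5-FOA killing.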 Conditions: S. cerevisiae cbk1-as DSE1-URA3 strain, 5-FOA growth OD615, 2 d; at 50 µM; hits give high values.

A number with no mark means an inactive call. Inconclusive results are not listed. Activity calls are given as the source filed them.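 The calls were made as follows, unless noted: active = RAM network inhibition above 8.4% in each of two replicates, 3 SD over the compound average; inconclusive = above 8.4% inhibition in only one replicate; inactive = 8.4% inhibition or less in each replicate.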

Take `CCCc1ccc(-c2ccc(C(=O)O)cc2)nc1`: the values for the growth inhibition in assay [1] and in assay [2] were 8.77% and 5.22%, respectively. Besides, in assay [3], the viability increase is -3.24%. In addition, the viability is 101% in assay [4] and 95.9% in assay [5]. The inhibition in assay [6] was -0.425%. The RAM network inhibition in assay [7] is -2.78%.

As to `CCC/C(=C1/C(=O)CC(C)(C)C(C(=O)OC)C1=O)N1CCCC1` (stereo not drawn), the growth inhibition in assay [1] was -4.46%; in assay [2], 5.2%. For the same compound, the viability increase in assay [3] was -1.41%. Besides, the viability was 95.1% in assay [4] and 97.5% in assay [5]. In addition, the inhibition in assay [6] is 1.51%. Moreover, the RAM network inhibition in assay [7] was -2.05%.

Regarding `Cc1cccc(NC(=O)CN2CCN(CC(=O)Nc3cccc(C)c3)CC2)c1`, the growth inhibition in assay [1] was -14.3%; in assay [2] it was -10%. Further, the viability increase in assay [3] was -4.48%. Further, the viability in assay [4] was 90.1%; in assay [5] it was 98%. Moreover, the inhibition in assay [6] was 0.165%. The RAM network inhibition in assay [7] is 2.17%.

Consider `Cc1csc2nc(CNS(=O)(=O)N(C)C)cn12`, for which the growth inhibition was 4.64% in assay [1] and 19.6% in assay [2]. Also, the viability increase in assay [3] is -3.46%. The viability is 95.2% in assay [4] and 99.1% in assay [5]. In addition, the inhibition in assay [6] was 0.875%. In addition, the RAM network inhibition in assay [7] is 0.05%.

For `CCOC(=O)c1nc2ccccc2s1`, the growth inhibition in assay [1] is -4.63%; in assay [2] it was -15.7%. Besides, the viability increase in assay [3] is -2.72%. Besides, the viability is 99.2% in assay [4] and 97.4% in assay [5]. The inhibition in assay [6] is 1.02%. Moreover, the RAM network inhibition in assay [7] is 1.61%.

On to `O=C(Cn1cc2c(n1)CCCCC2)Nc1ccc(F)cc1F`, for which the growth inhibition in assay [1] is -4.89%; in assay [2], 4.12%. In assay [3], the viability increase was 0.49%. In addition, the viability was 104% in assay [4] and 97% in assay [5]. Besides, the inhibition in assay [6] is 0.55%. Further, in assay [7], the RAM network inhibition was 2.75%.

As to `CC1CCc2nn(CC(=O)NCCCN3CCCC3=O)cc2C1` (stereo not drawn), the growth inhibition is -17.8% in assay [1] and -22.7% in assay [2]. The viability increase in assay [3] is -1.1%. The viability in assay [4] is 103%; in assay [5] it was 93.7%. The inhibition in assay [6] was 1.29%. The RAM network inhibition in assay [7] is 4.13%.

In the case of `CCc1ccc(N(CC(=O)NC2CCCCC2)S(=O)(=O)c2c(C)noc2C)cc1`, the growth inhibition was -9.43% in assay [1] and -2.85% in assay [2]. Besides, in assay [3], the viability increase was -1.23%. Moreover, the viability in assay [4] is 92.2%; in assay [5], 92.3%. The inhibition in assay [6] was 2.05%. For the same compound, the RAM network inhibition in assay [7] was 4.91%.

For `N#CCCN1CCN(S(=O)(=O)c2ccc(S(=O)(=O)NC3CC3)cc2)CC1`, the growth inhibition in assay [1] is -10.4%; in assay [2], -5.2%. Further, in assay [3], the viability increase is 0.24%. For the same compound, the viability was 103% in assay [4] and 99.6% in assay [5]. Besides, the inhibition in assay [6] was 0.68%. Also, the RAM network inhibition in assay [7] was 3.16%.

As to `Cc1cc2oc(C(=O)Nc3cccnc3)c(C)c2cc1C`, the growth inhibition in assay [1] is 7.22%; in assay [2], 6.46%. In addition, the viability increase in assay [3] is -1.32%. For the same compound, the values for the viability in assay [4] and in assay [5] were 90.1% and 87%, respectively. Further, the inhibition in assay [6] is 0.52%. Moreover, the RAM network inhibition in assay [7] was 1.77%.

As for `CCn1cc(C(=O)Nc2ccc3c(c2)OCCO3)c2cc(OC)c(OC)cc2c1=O`, the growth inhibition in assay [1] was -10%; in assay [2], 2.6%. The viability increase in assay [3] was -6.05%. Also, the viability is 101% in assay [4] and 88.6% in assay [5]. In addition, the inhibition in assay [6] was 0.915%. In assay [7], the RAM network inhibition is -1.36%.

As for `COc1cc(C(=O)Oc2c(CN3CCOCC3)cc(Cl)c3cccnc23)cc(OC)c1OC`, the results for the growth inhibition in assay [1] and in assay [2] were -8.94% and -33.1%, respectively. Moreover, the viability increase in assay [3] was -8.41%. For the same compound, the viability is 6.72% (active) in assay [4] and 4.81% (active) in assay [5]. Further, in assay [6], the inhibition was 1.09%. For the same compound, the RAM network inhibition in assay [7] is 0.27%.

In the case of `COc1cccc(C2CC(c3ccc(C(C)C)cc3)n3nc(N)nc3N2)c1` (stereo not drawn), the growth inhibition in assay [1] was -2.39%; in assay [2], 3.09%. Besides, the viability increase in assay [3] was 0.91%. The viability in assay [4] is 97.1%; in assay [5] it was 95.7%. Further, in assay [6], the inhibition is 1.5%. For the same compound, the RAM network inhibition in assay [7] is 3.94%.

With `O=C(Nc1ccccc1C(=O)NCc1ccco1)NC1CCCCC1`, the growth inhibition is -5.4% in assay [1] and 6.01% in assay [2]. In addition, the viability increase in assay [3] is -3.58%. The viability was 93.1% in assay [4] and 92.8% in assay [5]. In addition, the inhibition in assay [6] was 0.79%. Besides, the RAM network inhibition in assay [7] is 0.59%.

In the case of `O=S(=O)(c1cc(Cl)ccc1Cl)N1CCN(Cc2ccc3c(c2)OCO3)CC1`, the growth inhibition in assay [1] was -18.5%; in assay [2], -8.86%. Besides, the viability increase in assay [3] was 0.21%. Moreover, the viability in assay [4] was 94.8%; in assay [5], 83.7%. The inhibition in assay [6] was 0.37%. Also, the RAM network inhibition in assay [7] was 2.23%.

Take `Cc1ccc(-c2nn(C)c(=O)c3ccccc23)cc1S(=O)(=O)N1CCCC1`: the results for the growth inhibition in assay [1] and in assay [2] were -1.23% and -6.2%, respectively. For the same compound, the viability increase in assay [3] was -5.14%. For the same compound, the viability in assay [4] is 49.8%; in assay [5], 61%. Further, the inhibition in assay [6] was 0.01%. For the same compound, the RAM network inhibition in assay [7] was 2.78%.

Turning to `CCCCOc1ccccc1NC(=O)CC1SC(=NCC)N(CC)C1=O` (stereo not drawn), the growth inhibition is -9.35% in assay [1] and -0.705% in assay [2]. In addition, the viability increase in assay [3] is -2.29%. Also, the viability is 85.6% in assay [4] and 81.3% in assay [5]. In assay [6], the inhibition is 1.08%. For the same compound, the RAM network inhibition in assay [7] was 2.04%.

For `COc1ccccc1NC(=O)CCNC(=O)Cn1ccc2ccccc2c1=O`, the growth inhibition is -12.7% in assay [1] and -11.8% in assay [2]. The viability increase in assay [3] is -1.84%. The viability in assay [4] was 96.6%; in assay [5], 93.3%. Besides, the inhibition in assay [6] was 0.74%. Also, the RAM network inhibition in assay [7] was 3.6%.

Consider `COc1ccc(NC(=O)NCCCN2CCc3ccccc3C2)cc1`, for which the growth inhibition in assay [1] was 3.62%; in assay [2], 0.72%. The viability increase in assay [3] is -2.53%. The viability in assay [4] was 97.3%; in assay [5], 98.2%. Also, the inhibition in assay [6] is 1.15%. Further, the RAM network inhibition in assay [7] was -1.19%.

Take `COCCNC(=O)CN1CCOc2ccccc21`: the growth inhibition in assay [1] is -22.5%; in assay [2] it was 14.5%. Further, the viability increase in assay [3] was -4.65%. Further, the values for the viability in assay [4] and in assay [5] were 94.6% and 102%, respectively. In assay [6], the inhibition was 0.98%. The RAM network inhibition in assay [7] is 3.11%.

Take `CCOC(=O)CSc1nnc(CSc2nc3sc4c(c3c(=O)[nH]2)CCC4)n1C`: the results for the growth inhibition in assay [1] and in assay [2] were -5.48% and 4.33%, respectively. Also, the viability increase in assay [3] is -2%. Further, the viability in assay [4] was 98.4%; in assay [5], 107%. The inhibition in assay [6] was 0.35%. Further, in assay [7], the RAM network inhibition was 6.56%.

With `COc1ccc(C2=CC(c3ccc(Cl)cc3)n3cnnc3N2)cc1OC` (stereo not drawn), the growth inhibition in assay [1] was -1.79%; in assay [2], 2.91%. The viability increase in assay [3] was -2.06%. The viability in assay [4] was 97.3%; in assay [5], 87%. Further, in assay [6], the inhibition was 0.37%. Besides, in assay [7], the RAM network inhibition is 0.78%.

On to `CCCCN(C)C(=O)c1c[nH]c2ccc(S(=O)(=O)N3CCOCC3)cc2c1=O`, for which the growth inhibition in assay [1] is -5.67%; in assay [2] it was -15.5%. In addition, the viability increase in assay [3] was 0.64%. Also, the viability in assay [4] is 109%; in assay [5], 98.8%. Also, the inhibition in assay [6] was 2.05%. Further, the RAM network inhibition in assay [7] is 5.01%.

In the case of `O=C(NCCc1ccccc1)c1ccncc1`, the growth inhibition was -5.38% in assay [1] and 4.46% in assay [2]. Besides, the viability increase in assay [3] is -0.91%. The viability was 88.8% in assay [4] and 93.5% in assay [5]. Further, the inhibition in assay [6] was 1.67%. Further, in assay [7], the RAM network inhibition is 0.86%.
